These results are taken from ChEMBL document CHEMBL4732210, “Discovery of new phenyl sulfonyl-pyrimidine carboxylate derivatives as the potential multi-target drugs with effective anti-Alzheimer's action: Design, synthesis, crystal structure and in-vitro biological evaluation” (Eur J Med Chem, 2021).

Format in all cases: cell-based
Common to all, as to conditions: Erythrocyte

Compound in data set [1]: CCOC(=O)c1c(C)nc(N2CCN(S(=O)(=O)c3ccc(NC(C)=O)c(Cl)c3)CC2)nc1-c1ccc(OC)c(OC)c1
The data set can be described thus: Non-competitive inhibition of AChE in human erythrocytes assessed as Vmax at 100 nM measured at 2 mins interval for 10 mins by Lineweaver-Burk plot analysis. In a few lines:
(§1)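 Human AChE kinetics in the Ellman DTNB assay. Inhibitor at 25, 50 and 100 nM, each with six ATCI concentrations, against an inhibitor-free series. Activity read every 2 min over 10 min. Km and Vmax from Michaelis–Menten non-linear regression; mechanism from Lineweaver–Burk plots; Ki from Dixon plot over four inhibitor concentrations and from slope/intercept replots. Triplicate.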

Compound in data set [2]: CCOC(=O)c1c(C)nc(N2CCN(S(=O)(=O)c3ccc(NC(C)=O)c(Cl)c3)CC2)nc1-c1ccc(OC)c(OC)c1
The data set can be described thus: Non-competitive inhibition of AChE in human erythrocytes assessed as Vmax at 50 nM measured at 2 mins interval for 10 mins by Lineweaver-Burk plot analysis. In short, it runs like this:
as §1

Compound in data set [3]: CCOC(=O)c1c(C)nc(N2CCN(S(=O)(=O)c3ccc(NC(C)=O)c(Cl)c3)CC2)nc1-c1ccc(OC)c(OC)c1
The data set is described as follows: Non-competitive inhibition of AChE in human erythrocytes assessed as Km at 50 nM measured at 2 mins interval for 10 mins by Lineweaver-Burk plot analysis. In short, it runs like this: as §1

Compound in data set [4]: CCOC(=O)c1c(C)nc(N2CCN(S(=O)(=O)c3ccc(NC(C)=O)c(Cl)c3)CC2)nc1-c1ccc(OC)c(OC)c1
The data set can be described thus: Non-competitive inhibition of AChE in human erythrocytes assessed as Km at 100 nM measured at 2 mins interval for 10 mins by Lineweaver-Burk plot analysis. In a few lines:
as §1

Compound in data set [5]: CCOC(=O)c1c(C)nc(N2CCN(S(=O)(=O)c3ccc(NC(C)=O)c(Cl)c3)CC2)nc1-c1ccc(OC)c(OC)c1
The data set can be described thus: Non-competitive inhibition of AChE in human erythrocytes assessed as Vmax at 25 nM measured at 2 mins interval for 10 mins by Lineweaver-Burk plot analysis. In short, it runs like this: as §1

Compound in data set [6]: CCOC(=O)c1c(C)nc(N2CCN(S(=O)(=O)c3ccc(NC(C)=O)c(Cl)c3)CC2)nc1-c1ccc(OC)c(OC)c1
The data set is described as follows: Non-competitive inhibition of AChE in human erythrocytes assessed as Km at 25 nM measured at 2 mins interval for 10 mins by Lineweaver-Burk plot analysis. In short, it runs like this: as §1

B1: Acetylcholinesterase (Homo sapiens), P22303 (protein)
chain: MRPPQCLLHTPSLASPLLLLLLWLLGGGVGAEGREDAELLVTVRGGRLRGIRLKTPGGPVSAFLGIPFAEPPMGPRRFLPPEPKQPWSGVVDATTFQSVCYQYVDTLYPGFEGTEMWNPNRELSEDCLYLNVWTPYPRPTSPTPVLVWIYGGGFYSGASSLDVYDGRFLVQAERTVLVSMNYRVGAFGFLALPGSREAPGNVGLLDQRLALQWVQENVAAFGGDPTSVTLFGESAGAASVGMHLLSPPSRGLFHRAVLQSGAPNGPWATVGMGEARRRATQLAHLVGCPPGGTGGNDTELVACLRTRPAQVLVNHEWHVLPQESVFRFSFVPVVDGDFLSDTPEALINAGDFHGLQVLVGVVKDEGSYFLVYGAPGFSKDNESLISRAEFLAGVRVGVPQVSDLAAEAVVLHYTDWLHPEDPARLREALSDVVGDHNVVCPVAQLAGRLAAQGARVYAYVFEHRASTLSWPLWMGVPHGYEIEFIFGIPLDPSRNYTAEEKIFAQRLMRYWANFARTGDPNEPRDPKAPQWPPYTAGAQQYVSLDLRPLEVRRGLRAQACAFWNRFLPKLLSATDTLDEAERQWKAEFHRWSSYMVHWKNQFDHYSKQDRCSDL
As to B1, the Vmax was found to be 5.54 U/min in data set [1], 6.52 U/min in data set [2] and 7.2 U/min in data set [5]. Moreover, the results for the Michaelis constant (Km) in data set [3], in data set [4] and in data set [6] were 0.0852 µM, 0.0965 µM and 0.0772 µM, respectively.
